Active and inactive are the calls of the source. The calls are words filed in the database; no cut-off is given here.
Tests used:
[1] = Partition coefficient (logP); type: physicochemical; conditions: octanol/water
Procedure, shortened: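 Potentiometric titration in n-octanol/water; each Log P value is the mean of at least three independent experiments.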

[2] = target: T1, Sodium channel alpha subunits; brain (Types I, II, III) (Rattus norvegicus) (UniProt P04775+P04774+P08104); experiment: Inhibition of [3H]batrachotoxin binding to rat brain sodium channels at 0.1 uM
T1 sequence (P04775 whole entry, looked up, other chains not shown): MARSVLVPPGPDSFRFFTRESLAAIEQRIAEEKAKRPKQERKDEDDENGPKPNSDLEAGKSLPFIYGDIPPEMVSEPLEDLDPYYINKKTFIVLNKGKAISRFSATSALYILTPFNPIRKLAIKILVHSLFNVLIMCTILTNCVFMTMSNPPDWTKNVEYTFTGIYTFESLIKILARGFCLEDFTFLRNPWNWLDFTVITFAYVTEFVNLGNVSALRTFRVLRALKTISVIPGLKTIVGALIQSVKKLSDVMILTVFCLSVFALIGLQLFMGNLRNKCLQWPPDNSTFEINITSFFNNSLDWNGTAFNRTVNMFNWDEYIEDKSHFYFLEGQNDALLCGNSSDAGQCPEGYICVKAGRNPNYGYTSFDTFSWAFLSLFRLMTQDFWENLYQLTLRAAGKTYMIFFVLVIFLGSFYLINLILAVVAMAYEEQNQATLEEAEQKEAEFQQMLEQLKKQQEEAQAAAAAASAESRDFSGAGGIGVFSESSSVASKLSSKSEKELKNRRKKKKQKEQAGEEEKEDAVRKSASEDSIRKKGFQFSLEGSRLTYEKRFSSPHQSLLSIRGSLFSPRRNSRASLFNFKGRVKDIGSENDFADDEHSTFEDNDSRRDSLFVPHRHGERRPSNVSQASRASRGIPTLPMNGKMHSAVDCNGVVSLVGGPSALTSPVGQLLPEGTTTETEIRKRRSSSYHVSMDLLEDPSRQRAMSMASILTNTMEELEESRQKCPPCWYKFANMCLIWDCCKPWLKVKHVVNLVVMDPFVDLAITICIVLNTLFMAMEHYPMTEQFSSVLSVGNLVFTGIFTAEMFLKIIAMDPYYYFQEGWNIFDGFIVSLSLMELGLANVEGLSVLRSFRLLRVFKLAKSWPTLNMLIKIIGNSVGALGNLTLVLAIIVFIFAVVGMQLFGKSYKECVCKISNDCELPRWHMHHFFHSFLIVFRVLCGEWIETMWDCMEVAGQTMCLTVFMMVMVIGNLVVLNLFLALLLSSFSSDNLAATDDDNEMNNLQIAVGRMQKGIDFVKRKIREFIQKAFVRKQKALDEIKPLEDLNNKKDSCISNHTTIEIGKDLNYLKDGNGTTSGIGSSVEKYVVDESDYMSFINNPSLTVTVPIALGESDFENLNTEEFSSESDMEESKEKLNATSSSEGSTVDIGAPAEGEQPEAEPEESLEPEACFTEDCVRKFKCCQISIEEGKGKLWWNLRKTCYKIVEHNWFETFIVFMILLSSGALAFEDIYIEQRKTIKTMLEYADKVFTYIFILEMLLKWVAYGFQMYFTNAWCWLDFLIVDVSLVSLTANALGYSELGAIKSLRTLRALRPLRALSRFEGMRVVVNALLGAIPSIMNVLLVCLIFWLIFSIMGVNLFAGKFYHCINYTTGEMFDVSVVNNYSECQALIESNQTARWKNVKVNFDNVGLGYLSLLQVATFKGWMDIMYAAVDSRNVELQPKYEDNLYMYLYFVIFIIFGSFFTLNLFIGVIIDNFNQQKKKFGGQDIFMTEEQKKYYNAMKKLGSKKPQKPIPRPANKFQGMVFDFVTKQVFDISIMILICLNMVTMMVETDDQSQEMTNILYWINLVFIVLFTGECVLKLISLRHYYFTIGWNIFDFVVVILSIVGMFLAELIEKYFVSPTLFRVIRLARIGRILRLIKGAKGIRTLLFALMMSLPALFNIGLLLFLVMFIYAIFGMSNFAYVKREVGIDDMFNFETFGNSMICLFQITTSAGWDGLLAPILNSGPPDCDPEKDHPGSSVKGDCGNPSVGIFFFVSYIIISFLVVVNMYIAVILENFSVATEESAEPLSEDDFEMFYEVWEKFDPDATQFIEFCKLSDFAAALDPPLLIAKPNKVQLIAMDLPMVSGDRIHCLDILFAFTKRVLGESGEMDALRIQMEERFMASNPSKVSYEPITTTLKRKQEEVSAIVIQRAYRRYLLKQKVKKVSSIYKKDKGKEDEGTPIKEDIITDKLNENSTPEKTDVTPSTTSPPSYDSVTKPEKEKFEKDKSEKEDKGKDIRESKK
T1 sequence (P08104 whole entry, looked up, other chains not shown): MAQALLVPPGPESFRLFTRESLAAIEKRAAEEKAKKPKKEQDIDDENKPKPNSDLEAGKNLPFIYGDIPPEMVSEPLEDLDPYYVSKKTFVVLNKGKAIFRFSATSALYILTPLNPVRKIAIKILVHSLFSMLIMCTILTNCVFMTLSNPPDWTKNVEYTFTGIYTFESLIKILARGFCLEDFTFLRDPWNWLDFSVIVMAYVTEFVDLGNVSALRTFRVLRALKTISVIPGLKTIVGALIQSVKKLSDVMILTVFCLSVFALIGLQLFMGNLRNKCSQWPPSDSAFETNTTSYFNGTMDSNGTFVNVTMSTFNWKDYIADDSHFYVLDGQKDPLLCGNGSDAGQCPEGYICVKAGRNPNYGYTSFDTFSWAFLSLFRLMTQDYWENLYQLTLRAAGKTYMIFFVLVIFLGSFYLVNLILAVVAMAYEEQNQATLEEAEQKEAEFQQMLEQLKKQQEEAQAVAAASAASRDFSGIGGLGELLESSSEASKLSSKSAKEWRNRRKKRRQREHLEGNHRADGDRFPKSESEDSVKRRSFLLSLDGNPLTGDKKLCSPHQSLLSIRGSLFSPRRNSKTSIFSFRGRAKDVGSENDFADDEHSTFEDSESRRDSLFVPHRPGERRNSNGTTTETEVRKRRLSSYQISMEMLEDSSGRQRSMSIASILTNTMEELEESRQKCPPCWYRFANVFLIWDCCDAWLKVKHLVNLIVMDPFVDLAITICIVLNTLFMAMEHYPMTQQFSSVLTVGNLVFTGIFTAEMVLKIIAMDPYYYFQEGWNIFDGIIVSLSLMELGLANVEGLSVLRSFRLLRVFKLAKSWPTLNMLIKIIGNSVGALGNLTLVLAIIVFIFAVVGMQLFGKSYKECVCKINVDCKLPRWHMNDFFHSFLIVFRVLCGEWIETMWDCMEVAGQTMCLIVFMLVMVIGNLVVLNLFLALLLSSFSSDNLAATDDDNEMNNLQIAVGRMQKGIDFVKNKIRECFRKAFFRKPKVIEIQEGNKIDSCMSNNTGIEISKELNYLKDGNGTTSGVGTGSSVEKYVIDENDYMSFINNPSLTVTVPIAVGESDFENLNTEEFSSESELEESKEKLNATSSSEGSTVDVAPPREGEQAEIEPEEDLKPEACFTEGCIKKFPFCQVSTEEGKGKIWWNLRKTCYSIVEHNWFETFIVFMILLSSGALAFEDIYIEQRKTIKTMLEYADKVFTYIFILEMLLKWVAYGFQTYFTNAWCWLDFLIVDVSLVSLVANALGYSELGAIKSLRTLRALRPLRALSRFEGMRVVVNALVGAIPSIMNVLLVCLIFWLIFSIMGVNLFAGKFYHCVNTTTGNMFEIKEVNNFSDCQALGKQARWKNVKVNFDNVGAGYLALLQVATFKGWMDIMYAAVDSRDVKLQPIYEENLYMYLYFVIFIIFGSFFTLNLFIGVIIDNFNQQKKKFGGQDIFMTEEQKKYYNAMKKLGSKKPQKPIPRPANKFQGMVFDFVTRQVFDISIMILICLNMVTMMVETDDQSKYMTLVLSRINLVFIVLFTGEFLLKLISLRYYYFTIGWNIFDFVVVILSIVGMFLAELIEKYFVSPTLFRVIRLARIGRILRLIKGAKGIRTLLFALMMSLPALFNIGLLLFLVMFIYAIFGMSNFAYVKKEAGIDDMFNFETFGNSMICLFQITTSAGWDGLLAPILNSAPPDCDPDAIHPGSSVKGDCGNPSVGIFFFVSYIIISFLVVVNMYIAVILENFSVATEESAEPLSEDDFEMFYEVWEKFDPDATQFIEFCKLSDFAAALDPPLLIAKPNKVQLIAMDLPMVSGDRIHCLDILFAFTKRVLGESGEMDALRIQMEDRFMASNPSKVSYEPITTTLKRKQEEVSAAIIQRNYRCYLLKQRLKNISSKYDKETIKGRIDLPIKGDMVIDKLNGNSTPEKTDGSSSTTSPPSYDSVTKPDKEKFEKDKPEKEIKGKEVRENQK

[3] = target: T1, Sodium channel alpha subunits; brain (Types I, II, III) (Rattus norvegicus); experiment: Inhibition of [3H]batrachotoxin binding to rat brain sodium channels at 1 uM
[4] = target: T1, Sodium channel alpha subunits; brain (Types I, II, III) (Rattus norvegicus); experiment: Inhibition of [3H]batrachotoxin binding to rat brain sodium channels at 10 uM
[5] = target: T1, Sodium channel alpha subunits; brain (Types I, II, III) (Rattus norvegicus); experiment: Affinity for sodium channel site 2 up to 10 uM; Inactive; type: protein assay

Row | SMILES | logP [1] | further results
1 | O=C(O)c1[nH]c2cc(Cl)cc(Cl)c2c1CNS(=O)(=O)c1ccccc1 | 3.1 | 
2 | CC(C)C1C(=O)N(c2ccccc2)C(=O)N1Cc1c(C(=O)O)[nH]c2cc(Cl)cc(Cl)c12 (stereo not drawn) |  | inhibition [2]: 11%; inhibition [3]: 8%; inhibition [4]: 29%
3 | O=C(NCc1c(C(=O)O)[nH]c2cc(Cl)cc(Cl)c12)c1ccccc1 | 2.36 | 
4 | O=C(O)c1[nH]c2cc(Cl)cc(Cl)c2c1CN1CC(=O)N(c2ccccc2)C1=O | 2.16 | IA [5]: inactive
5 | O=C(NCc1c(C(=O)O)[nH]c2cc(Cl)cc(Cl)c12)Nc1ccccc1 | 2.83 | 

Reference: ChEMBL document CHEMBL1145022, “Hydantoin-substituted 4,6-dichloroindole-2-carboxylic acids as ligands with high affinity for the glycine binding site of the NMDA receptor” (J Med Chem, 2003)
